Reference: ChEMBL document CHEMBL1153921, “Design, synthesis, and biological evaluation of novel 1-(1H-1,2,4-triazole-1-yl)-2-(2,4-difluorophenyl)-3-substituted benzylamino-2-propanols” (2009)
Converted amounts (≈) assume the structure as drawn.

Assays:
Assay type in all cases: functional
[1] = test system: Trichophyton rubrum; assay: Antimicrobial activity against Trichophyton rubrum by micro-broth dilution method
Outline: (§1)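 Clinical isolates. Tested by broth microdilution in 96-well plates following NCCLS M27-A2. MIC80, the minimum concentration inhibiting growth by 80%, was recorded. Marketed reference antifungals were included as positive controls.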

[2] = test system: Pichia kudriavzevii; assay: Antimicrobial activity against Candida krusei by micro-broth dilution method; outline: as §1
[3] = test system: Aspergillus fumigatus; assay: Antimicrobial activity against Aspergillus fumigatus by micro-broth dilution method; outline: as §1
[4] = test system: Candida albicans; assay: Antimicrobial activity against Candida albicans by micro-broth dilution method
Outline: (§2)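 ATCC standard strains. Broth microdilution in 96-well plates following NCCLS M27-A2 (reference broth dilution method for yeasts). Endpoint is MIC80, the lowest concentration giving 80% growth inhibition. Marketed reference antifungals ran alongside as positive controls.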

[5] = test system: Candida parapsilosis; assay: Antimicrobial activity against Candida parapsilosis by micro-broth dilution method; details: Lodderomyces parapsilosis; outline: as §1
[6] = test system: Nannizzia gypsea; assay: Antimicrobial activity against Microsporum gypseum by micro-broth dilution method; outline: as §1
[7] = test system: Candida tropicalis; assay: Antimicrobial activity against Candida tropicalis by micro-broth dilution method; outline: as §1
[8] = test system: Cryptococcus neoformans; assay: Antimicrobial activity against Cryptococcus neoformans by micro-broth dilution method; outline: as §2

| Structure (SMILES) | MIC80 [1] [µg/mL] | MIC80 [2] [µg/mL] | MIC80 [3] [µg/mL] | MIC80 [4] [µg/mL] | MIC80 [5] [µg/mL] | MIC80 [6] [µg/mL] | MIC80 [7] [µg/mL] | MIC80 [8] [µg/mL] |
| --- | --- | --- | --- | --- | --- | --- | --- | --- |
| CCCCN(Cc1ccccc1F)CC(O)(Cn1cncn1)c1ccc(F)cc1F (centres undefined) | 1 (≈ 2.39 µM) | 0.25 (≈ 0.597 µM) | 16 (≈ 38.2 µM) | 0.0625 (≈ 0.149 µM) | 0.25 (≈ 0.597 µM) | 0.25 (≈ 0.597 µM) | 0.25 (≈ 0.597 µM) | 0.25 (≈ 0.597 µM) |
| CCCN(Cc1ccccc1Br)CC(O)(Cn1cncn1)c1ccc(F)cc1F (centres undefined) | 1 (≈ 2.15 µM) | 0.25 (≈ 0.537 µM) | > 64 | 0.0625 (≈ 0.134 µM) | 0.0039 (≈ 0.00838 µM) | 0.0625 (≈ 0.134 µM) | 0.25 (≈ 0.537 µM) | 0.25 (≈ 0.537 µM) |
| CCCCN(Cc1ccc(Cl)cc1)CC(O)(Cn1cncn1)c1ccc(F)cc1F (centres undefined) | 1 (≈ 2.3 µM) | 1 (≈ 2.3 µM) | > 64 | 1 (≈ 2.3 µM) | 1 (≈ 2.3 µM) | 1 (≈ 2.3 µM) | 1 (≈ 2.3 µM) | 1 (≈ 2.3 µM) |
| CC(C)N(Cc1ccccc1)CC(O)(Cn1cncn1)c1ccc(F)cc1F (centres undefined) | 0.0625 (≈ 0.162 µM) | 0.25 (≈ 0.647 µM) | 64 (≈ 166 µM) | 0.0156 (≈ 0.0404 µM) | 0.0625 (≈ 0.162 µM) | 0.0156 (≈ 0.0404 µM) | 0.25 (≈ 0.647 µM) | 0.25 (≈ 0.647 µM) |
| CCCCN(Cc1ccccc1Br)CC(O)(Cn1cncn1)c1ccc(F)cc1F (centres undefined) | 1 (≈ 2.09 µM) | 1 (≈ 2.09 µM) | > 64 | 1 (≈ 2.09 µM) | 0.25 (≈ 0.522 µM) | 0.25 (≈ 0.522 µM) | 0.25 (≈ 0.522 µM) | 0.25 (≈ 0.522 µM) |
| CC(C)N(Cc1ccc(F)cc1)CC(O)(Cn1cncn1)c1ccc(F)cc1F (centres undefined) | 0.25 (≈ 0.618 µM) | 0.0625 (≈ 0.155 µM) | > 64 | 0.0625 (≈ 0.155 µM) | 0.0625 (≈ 0.155 µM) | 0.0625 (≈ 0.155 µM) | 0.25 (≈ 0.618 µM) | 0.0625 (≈ 0.155 µM) |
| CC(=O)N1CCN(c2ccc(OCC3COC(Cn4ccnc4)(c4ccc(Cl)cc4Cl)O3)cc2)CC1 (centres undefined) [KETOCONAZOLE] | 0.0625 (≈ 0.118 µM) | 0.25 (≈ 0.47 µM) | 1 (≈ 1.88 µM) | 0.0156 (≈ 0.0294 µM) | 0.0625 (≈ 0.118 µM) | 0.0156 (≈ 0.0294 µM) | 0.0625 (≈ 0.118 µM) | 0.0625 (≈ 0.118 µM) |
| CCC(C)n1ncn(-c2ccc(N3CCN(c4ccc(OCC5COC(Cn6cncn6)(c6ccc(Cl)cc6Cl)O5)cc4)CC3)cc2)c1=O (centres undefined) [ITRACONAZOLE] | 0.125 (≈ 0.177 µM) | 0.5 (≈ 0.709 µM) | 0.5 (≈ 0.709 µM) | 0.0625 (≈ 0.0886 µM) | 0.125 (≈ 0.177 µM) | 0.0625 (≈ 0.0886 µM) | 0.125 (≈ 0.177 µM) | 0.125 (≈ 0.177 µM) |
| CCCCN(Cc1ccccc1C)CC(O)(Cn1cncn1)c1ccc(F)cc1F (centres undefined) | 1 (≈ 2.41 µM) | 1 (≈ 2.41 µM) | > 64 | 1 (≈ 2.41 µM) | 0.25 (≈ 0.603 µM) | 0.0156 (≈ 0.0376 µM) | 0.25 (≈ 0.603 µM) | 0.25 (≈ 0.603 µM) |
| CC(C)N(Cc1cccc(Cl)c1)CC(O)(Cn1cncn1)c1ccc(F)cc1F (centres undefined) | 0.25 (≈ 0.594 µM) | 0.25 (≈ 0.594 µM) | > 64 | 0.0156 (≈ 0.0371 µM) | 0.25 (≈ 0.594 µM) | 1 (≈ 2.38 µM) | 1 (≈ 2.38 µM) | 1 (≈ 2.38 µM) |
| CCCN(Cc1cccc(Cl)c1)CC(O)(Cn1cncn1)c1ccc(F)cc1F (centres undefined) | 4 (≈ 9.5 µM) | 0.25 (≈ 0.594 µM) | > 64 | 0.0625 (≈ 0.148 µM) | 0.25 (≈ 0.594 µM) | 0.0625 (≈ 0.148 µM) | 0.25 (≈ 0.594 µM) | 0.25 (≈ 0.594 µM) |
| CC(C)N(Cc1ccc(Cl)cc1Cl)CC(O)(Cn1cncn1)c1ccc(F)cc1F (centres undefined) | 0.25 (≈ 0.549 µM) | 1 (≈ 2.2 µM) | > 64 | 0.25 (≈ 0.549 µM) | 1 (≈ 2.2 µM) | 1 (≈ 2.2 µM) | 1 (≈ 2.2 µM) | 16 (≈ 35.1 µM) |
| CCCCN(Cc1cccc(Cl)c1)CC(O)(Cn1cncn1)c1ccc(F)cc1F (centres undefined) | 1 (≈ 2.3 µM) | 1 (≈ 2.3 µM) | > 64 | 1 (≈ 2.3 µM) | 0.25 (≈ 0.575 µM) | 0.25 (≈ 0.575 µM) | 1 (≈ 2.3 µM) | 0.25 (≈ 0.575 µM) |
| CCCCN(Cc1ccccc1Cl)CC(O)(Cn1cncn1)c1ccc(F)cc1F (centres undefined) | 1 (≈ 2.3 µM) | 1 (≈ 2.3 µM) | > 64 | 1 (≈ 2.3 µM) | 0.25 (≈ 0.575 µM) | 0.25 (≈ 0.575 µM) | 0.25 (≈ 0.575 µM) | 0.25 (≈ 0.575 µM) |
| CCCN(Cc1ccc([N+](=O)[O-])cc1)CC(O)(Cn1cncn1)c1ccc(F)cc1F (centres undefined) | 0.25 (≈ 0.579 µM) | 0.0625 (≈ 0.145 µM) | 64 (≈ 148 µM) | 0.0156 (≈ 0.0362 µM) | 0.0625 (≈ 0.145 µM) | 0.0156 (≈ 0.0362 µM) | 0.25 (≈ 0.579 µM) | 0.25 (≈ 0.579 µM) |
| CC(C)N(Cc1ccc([N+](=O)[O-])cc1)CC(O)(Cn1cncn1)c1ccc(F)cc1F (centres undefined) | 0.25 (≈ 0.579 µM) | 0.0625 (≈ 0.145 µM) | 64 (≈ 148 µM) | 0.0156 (≈ 0.0362 µM) | 0.0625 (≈ 0.145 µM) | 0.0156 (≈ 0.0362 µM) | 0.25 (≈ 0.579 µM) | 0.25 (≈ 0.579 µM) |
| CN(C/C=C/C#CC(C)(C)C)Cc1cccc2ccccc12 [TERBINAFINE] | 0.0625 (≈ 0.214 µM) | 16 (≈ 54.9 µM) | 0.0625 (≈ 0.214 µM) | 4 (≈ 13.7 µM) | 0.25 (≈ 0.858 µM) | 4 (≈ 13.7 µM) | 0.0625 (≈ 0.214 µM) | 1 (≈ 3.43 µM) |
| CCCCN(Cc1cccc(F)c1)CC(O)(Cn1cncn1)c1ccc(F)cc1F (centres undefined) | 1 (≈ 2.39 µM) | 1 (≈ 2.39 µM) | > 64 | 0.0156 (≈ 0.0373 µM) | 0.25 (≈ 0.597 µM) | 0.0625 (≈ 0.149 µM) | 0.25 (≈ 0.597 µM) | 0.25 (≈ 0.597 µM) |
| CCCN(Cc1ccc(Cl)cc1Cl)CC(O)(Cn1cncn1)c1ccc(F)cc1F (centres undefined) | 1 (≈ 2.2 µM) | 1 (≈ 2.2 µM) | > 64 | 0.25 (≈ 0.549 µM) | 1 (≈ 2.2 µM) | 0.0156 (≈ 0.0343 µM) | 4 (≈ 8.78 µM) | 1 (≈ 2.2 µM) |
| CCCCN(Cc1ccc(CC)cc1)CC(O)(Cn1cncn1)c1ccc(F)cc1F (centres undefined) | 4 (≈ 9.33 µM) | 1 (≈ 2.33 µM) | > 64 | 0.0039 (≈ 0.0091 µM) | 4 (≈ 9.33 µM) | 1 (≈ 2.33 µM) | 1 (≈ 2.33 µM) | 0.25 (≈ 0.583 µM) |
| CCCCN(Cc1ccc([N+](=O)[O-])cc1)CC(O)(Cn1cncn1)c1ccc(F)cc1F (centres undefined) | 0.25 (≈ 0.561 µM) | 1 (≈ 2.24 µM) | > 64 | 0.0156 (≈ 0.035 µM) | 0.25 (≈ 0.561 µM) | 0.0625 (≈ 0.14 µM) | 0.0625 (≈ 0.14 µM) | 0.0625 (≈ 0.14 µM) |
| CCCN(Cc1ccccc1)CC(O)(Cn1cncn1)c1ccc(F)cc1F (centres undefined) | 0.0625 (≈ 0.162 µM) | 0.0625 (≈ 0.162 µM) | > 64 | 0.0156 (≈ 0.0404 µM) | 0.0625 (≈ 0.162 µM) | 0.0156 (≈ 0.0404 µM) | 0.0625 (≈ 0.162 µM) | 0.0625 (≈ 0.162 µM) |
| Cc1ccc(CN(CC(O)(Cn2cncn2)c2ccc(F)cc2F)C(C)C)cc1 (centres undefined) | 0.0625 (≈ 0.156 µM) | 0.25 (≈ 0.624 µM) | 64 (≈ 160 µM) | 1 (≈ 2.5 µM) | 0.25 (≈ 0.624 µM) | 0.0625 (≈ 0.156 µM) | 1 (≈ 2.5 µM) | 0.25 (≈ 0.624 µM) |
